Screening results deposited in PubChem BioAssay by The Scripps Research Institute Molecular Screening Center.
OX1R antag-1: antagonists of human orexin 1 receptor (OX1R); OX1R-expressing cells, FRET antagonist read-out; inhibition, % at 6.6 µM; 330,000 tested, 1.8% active; AID 485270, 2010; in the data active means inhibition mostly above about 38%, no sharp cut-off; inactive means mostly below about 40%
GalR3 antagonist: GalR3 antagonists in HEK293 cells, primary screen, cell-based, fluorescence readout; Galanin receptor type 3 (Homo sapiens), O60755; 360,000 tested, 0.44% active; inhibition, % at 3 µM; HEK293 GalR3-CNG cAMP membrane potential fluorescence; galR3 body fused to GalR1 C-terminus; AID 651719, 2012;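 active means inhibition above the screen-wide average plus 3 SD, cut at about 13% in these data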;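 further: forskolin and galanin both at EC90 stimulate the cells; cAMP rise reported by CNG channel membrane potential dye signal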
Target sequence (O60755 1-299 limits assumed): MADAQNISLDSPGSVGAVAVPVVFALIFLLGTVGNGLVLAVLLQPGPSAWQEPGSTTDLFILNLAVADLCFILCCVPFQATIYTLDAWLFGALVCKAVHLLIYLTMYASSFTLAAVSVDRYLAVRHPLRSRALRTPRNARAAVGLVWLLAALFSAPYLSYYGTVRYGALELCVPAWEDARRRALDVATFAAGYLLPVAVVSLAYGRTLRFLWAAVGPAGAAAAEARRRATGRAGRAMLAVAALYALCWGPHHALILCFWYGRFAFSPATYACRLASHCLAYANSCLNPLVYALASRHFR
CHO parental Ca: ATP-evoked calcium signal inhibitors, parental CHO, primary screen, counter-screen for OX1R antagonist project, cell-based, fluorescence, Fluo-8 calcium dye; inhibition, % at 5.6 µM; 330,000 tested, 0.63% active; AID 463079, 2010; parental CHO-K1, ATP-induced calcium, Fluo-8 fluorescence;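 active means inhibition above that plate's mean sample inhibition plus 3 SD, cut at about 26% in these data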
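material = parental CHO cells | also added = ATP as calcium-mobilizing challenge | dosing = single point at 5.6 µM | detection = intracellular calcium via Fluo-8 no-wash fluorescent dye | read-out = % inhibition | benchmarks = low control ATP plus DMSO, high control DMSO only | repeats = one well per compound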
OX1R antag-2: OX1R (HCRTR1) antagonists, primary screen, fluorescence, CHO/OX1R cells, Fluo-8 calcium, orexin A; Orexin/Hypocretin receptor type 1 (Homo sapiens), O43613; Fluo-8 calcium fluorescence; inhibition, % at 5 µM; 330,000 tested, 0.43% active;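 active means inhibition above its plate's threshold, mean inhibition of all tested compounds on the plate plus 3 SD, cut at about 37% in these data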
GPR7 antagonist: GPR7 receptor antagonists, primary screen, cell-based, fluorescence, single concentration; inhibition, % at 4.4 µM; GPR7-expressing cells, fluorescence antagonist assay; AID 1861, 2009; 290,000 tested, 1.1% active; Neuropeptides B/W receptor type 1 (Homo sapiens), P48145; in the data active means inhibition above about 16%, passing the limit was not always enough;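 further: cells stimulated with the agonist NPW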
Target sequence (P48145 whole entry, looked up): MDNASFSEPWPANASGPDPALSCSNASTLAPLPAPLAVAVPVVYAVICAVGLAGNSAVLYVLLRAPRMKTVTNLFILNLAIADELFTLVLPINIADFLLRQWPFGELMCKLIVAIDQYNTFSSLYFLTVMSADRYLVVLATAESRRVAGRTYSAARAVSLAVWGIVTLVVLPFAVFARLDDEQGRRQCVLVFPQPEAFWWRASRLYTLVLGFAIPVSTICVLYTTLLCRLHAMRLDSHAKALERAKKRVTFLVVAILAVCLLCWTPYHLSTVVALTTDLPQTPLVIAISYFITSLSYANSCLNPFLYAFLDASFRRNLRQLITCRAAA
Large screens that a line does not name were inactive. An excerpt weighted towards active compounds, which were near 3.1% of everything screened.

COc1ccc(C(=O)Nc2ccc(NC(=O)c3cc(OC)c(OC)c(OC)c3)cn2)cc1	none
C=CCNC(=O)c1ccc2c(=O)n(Cc3ccccc3OC)c(=S)[nH]c2c1	none
Cc1c(C(=O)N2CC3(CC(c4cccc(NC(=O)[C@H]5CCC(=O)N5)c4)=NO3)C[C@@H]2C(N)=O)cc([N+](=O)[O-])cc1[N+](=O)[O-] (stereo not given in full)	none (no result: GPR7 antagonist)
c1cc(-c2ccc3nncn3c2)ccc1CN1CCOCC1	none (no result: OX1R antag-1, CHO parental Ca, OX1R antag-2, GPR7 antagonist)
O=[N+]([O-])c1nn(-c2ccc3c(c2)OCCO3)n(O)c1=NCCCO	OX1R antag-1 73.7
O=C(CNC(=O)Cc1ccccc1)N=Nc1c(O)[nH]c2ccccc12	OX1R antag-1 44.8
COc1c([N+](=O)[O-])cc(C(=O)NNC(=O)c2ccc(C)cc2)cc1[N+](=O)[O-]	OX1R antag-1 45.7
O=C(Nc1ccccc1F)c1ccc([N+](=O)[O-])s1	OX1R antag-1 38.5
CCOC(=O)N1CCN(CC(=O)Nc2ccc(F)cc2F)CC1	CHO parental Ca 28
CCN1/C(=C/C=C/c2sc3ccccc3[n+]2CC)Sc2ccccc21	OX1R antag-1 41.2, CHO parental Ca 61.1 (no result: GalR3 antagonist, GPR7 antagonist)
COc1ccc(-c2nc(C#N)c(NCCc3ccccc3)o2)cc1OC	none
O=C(Nc1ccccc1C(=O)N1CCN(c2ccccc2)CC1)c1ccco1	OX1R antag-1 51
COc1cc(C)nc(N2CCCC(C(=O)Nc3cccc(Cl)c3Cl)C2)n1 (stereo not given)	GPR7 antagonist 16
CN(CC(=O)Nc1ccccc1Cl)C1CCS(=O)(=O)C1 (stereo not given)	none (no result: GPR7 antagonist)
Cc1cccc(S(=O)(=O)NC(=O)C2(C)CCN2C(=O)Cc2ccc(C(C)(C)C)cc2)c1 (stereo not given)	none (no result: OX1R antag-1, CHO parental Ca, OX1R antag-2, GPR7 antagonist)
CC(C)OCCCNC(=O)CN1C(=O)c2cccc3cccc1c23	none
O=C(NCc1ccccc1)c1cccc(COc2ccccc2Cl)c1	CHO parental Ca 57
c1ccc(-c2nc3nonc3nc2-c2ccccc2)cc1	OX1R antag-1 40
O=C(COC(=O)C1CC2C=CC1C2)Nc1cccc(S(=O)(=O)N2CCCCCC2)c1 (stereo not given)	CHO parental Ca 33
CCN1/C(=C/C=C/C=C/c2sc3ccccc3[n+]2CC)Sc2ccccc21	CHO parental Ca 61.1, OX1R antag-2 51.8 (no result: GalR3 antagonist)
COc1ccc(N2CCN(C(=O)CSc3nnc(C)c(=O)[nH]3)CC2)cc1	CHO parental Ca 37
O=C(N/N=C/c1ccc([N+](=O)[O-])o1)c1ccc(NS(=O)(=O)c2cccs2)cc1	OX1R antag-1 45
Cc1ccnc(Nc2nc(-c3ccccc3)cs2)c1	none
Cc1c(C=O)c(=O)n(-c2ccccc2)n1-c1ccccc1	GPR7 antagonist 20.3
Cc1ccsc1-c1nc(CN2CCCC2c2ccc(F)cc2)c(C)o1 (stereo not given)	none
CCOc1ccc(NC(=O)CN(C)S(=O)(=O)c2ccc3c(c2)CCC(=O)N3)cc1	none
NC(=O)CSc1nnc(-c2ccc(S(=O)(=O)N3CCCCC3)cc2)n1-c1ccccc1	none
CN(CC(=O)Nc1ccc(F)cc1[N+](=O)[O-])C1CCS(=O)(=O)C1 (stereo not given)	OX1R antag-1 34 (no result: GPR7 antagonist)
c1ccc2[nH]c(CSc3nc4ccccc4s3)nc2c1	OX1R antag-1 71.9
CCN(CC)c1ccc(/C=C(/C#N)c2nc3ccccc3[nH]2)c(OC(C)C)c1	OX1R antag-1 39.3, CHO parental Ca 65.7, OX1R antag-2 116.4
CC1CCN(C(=O)COC(=O)c2cc3ccccc3oc2=O)CC1	OX1R antag-1 42 (no result: GPR7 antagonist)
CCc1c(-c2cccc(Cl)c2)ncn1CCc1ccccc1OC	none (no result: OX1R antag-1, CHO parental Ca, OX1R antag-2, GPR7 antagonist)
COC(=O)C1=C(C)N(Cc2cccc(C(F)(F)F)c2)C(=NCC2CC2)NC1c1cccc(C(F)(F)F)c1 (stereo not given)	none (no result: OX1R antag-1, CHO parental Ca, OX1R antag-2, GPR7 antagonist)
CC[C@]12C(=O)N(C)C[C@H]([C@@H]3C(=O)N(C)C(=O)[C@@H]31)N2C(=O)c1ccc(Cl)cc1	none (no result: OX1R antag-1, CHO parental Ca, OX1R antag-2, GPR7 antagonist)
Cc1ccc(C)c(N2CCN(C(=O)c3ccc(CSc4nc5ccncc5[nH]4)cc3)CC2)c1	CHO parental Ca 44.0, OX1R antag-2 52.9
COc1cc2c(cc1OC)C(c1ccccc1)N(C(=O)c1ccco1)CC2 (stereo not given)	OX1R antag-1 33 (no result: GPR7 antagonist)
Nc1n[nH]c(-c2ccc([N+](=O)[O-])cc2[N+](=O)[O-])n1	OX1R antag-1 66.9
Cc1cc(C)c(S(=O)(=O)/N=C2/C=C(Sc3ncn[nH]3)C(=O)c3ccccc32)cc1C	OX1R antag-1 63
COc1ccc(C(=O)C[n+]2ccc(-c3nnc4n3CCCCC4)cc2)cc1	OX1R antag-1 44
CCCN1CCc2c(sc3nc(SC)n(-c4ccccc4)c(=O)c23)C1	none
CCC(=O)N(Cc1cc2ccc(C)cc2[nH]c1=O)c1ccccc1OC	none
CCC(C(=O)NC(C)(C)C)n1c(-c2ccc3c(c2)OCO3)nc2ccccc21 (stereo not given)	none (no result: OX1R antag-1, CHO parental Ca, OX1R antag-2, GPR7 antagonist)
O=C(COC(=O)c1ccccc1C(F)(F)F)NC(=O)NCc1ccco1	none (no result: GPR7 antagonist)
CCCCN1C(=O)/C(=C/C=C2/CC(C)(C)CN2C)SC1=S	CHO parental Ca 47, OX1R antag-2 46
O=C1C2C3C=CC(O3)C2C(=O)N1Nc1ccccc1 (stereo not given)	none (no result: OX1R antag-1, CHO parental Ca, OX1R antag-2, GPR7 antagonist)
COc1ccc(OC)c(/C=C2/Sc3ccccc3C2=O)c1	CHO parental Ca 37, OX1R antag-2 57
COc1ccccc1NC(=O)c1cc2cc(Br)ccc2cc1O	CHO parental Ca 45.3
C[C@H]1CN([C@@H](C)CO)C(=O)c2cccc(NC(=O)C3CC3)c2O[C@H]1CN(C)S(=O)(=O)c1ccccc1	none (no result: GPR7 antagonist)
N#C/C(=C(/O)c1ccc2c(c1)OCO2)c1nc2cc(C(F)(F)F)ccc2s1	OX1R antag-1 58.3
CCOc1ncccc1C(=O)Nc1ccc2c(C)cc(=O)oc2c1	none
CCN1/C(=C/c2cc[n+](CCCS(=O)(=O)[O-])c3ccccc23)Sc2ccccc21	none
O=[N+]([O-])c1cnc(Sc2ccncn2)s1	OX1R antag-1 72.1
CCOc1ccc(N2CC(C(=O)Nc3ccccn3)CC2=O)cc1 (stereo not given)	none
CN(C(=O)CN1C(=O)c2ccc([N+](=O)[O-])cc2C1=O)C1CCCCC1	OX1R antag-1 64.0 (no result: GPR7 antagonist)
CCN(CC)C(=O)CSc1nnc(-c2ccccn2)n1Cc1ccccc1	none
O=C(CSc1nnc2ccc(-c3ccc(F)cc3)nn12)NCC1CCCO1 (stereo not given)	none (no result: GPR7 antagonist)
CCC(=O)Nc1ccccc1C(=O)OCC(=O)c1ccc2ccccc2c1	GPR7 antagonist 19
